Measured values from paper PMC11164251 (International journal of biological macromolecules, 2023).
Numbering of substitutions follows the chain as printed. Where two headings read alike, the source gives them in different places. Peptide text beside a SMILES is read from it.

How the values were obtained:
ScTFIIS LW domain [1] = molecular target: ScTFIIS LW domain (Saccharomyces cerevisiae, UniProt P07273, W72A); assay type: binding; details: ScTFIIS1–81 LW mutant W72A; ITC, pH 7.4, 200 mM NaCl, 25 °C
ScTFIIS LW domain [2] = molecular target: ScTFIIS LW domain (Saccharomyces cerevisiae, UniProt P07273, K66A); assay type: binding; details: ScTFIIS1–81 LW mutant K66A, pH 7.4, 25 °C
ScTFIIS LW domain [3] = molecular target: ScTFIIS LW domain (Saccharomyces cerevisiae, UniProt P07273); assay type: binding
ScTFIIS LW domain [4] = molecular target: ScTFIIS LW domain (Saccharomyces cerevisiae, UniProt P07273, L41A); assay type: binding; details: ScTFIIS1–81 LW mutant L41A, pH 7.4, 25 °C
ScTFIIS LW domain [5] = molecular target: ScTFIIS LW domain (Saccharomyces cerevisiae, UniProt P07273, I69A); assay type: binding; details: ScTFIIS1–81 LW mutant I69A, pH 7.4, 25 °C
[6] = molecular target: TbTFIIS2–2 LW domain (residue 251–359) L336A (T. brucei); assay: ITC
[7] = molecular target: TbTFIIS2–2 LW domain (residue 251–359) F340A (T. brucei); assay: ITC
HsTFIIS LW domain [8] = assay: ITC of HsLeo1 peptides with the HsTFIIS LW domain; assay type: binding, Homo sapiens; details: HsTFIIS LW domain mutant printed as W339A
Procedure, shortened: (§1)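 Recombinant N-His-tagged LW domain (wild type or point mutant), expressed in E. coli BL21 (DE3) (0.5 mM IPTG, 16 °C, 20 h) and purified by Ni-NTA, gel filtration and ion exchange. ITC: 50 uM protein in cell, 1mM synthetic Leo1 peptides in syringe, 16 × 2 μl injections at 120 s intervals. Buffer: 25 mM Tris, 200 mM NaCl, 1 mM EDTA, 1 % glycerol, pH 7.4, 25 °C. Peptide-into-buffer heat of dilution subtracted.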

HsTFIIS LW domain [9] = molecular target: HsTFIIS LW domain (Homo sapiens, UniProt P23193, I70A); assay: ITC of HsLeo1 peptides with the HsTFIIS LW domain; assay type: binding; details: HsTFIIS1–96 LW mutant I70A, pH 7.4, 200 mM NaCl, 25 °C
Procedure, shortened: as §1

HsTFIIS LW domain [10] = molecular target: HsTFIIS LW domain (Homo sapiens, UniProt P23193); assay: ITC of HsLeo1 peptides with the HsTFIIS LW domain; assay type: binding; details: pH 7.4, 25 °C
Procedure, shortened: as §1

HsTFIIS LW domain [11] = molecular target: HsTFIIS LW domain (Homo sapiens, UniProt P23193, L41A); assay: ITC of HsLeo1 peptides with the HsTFIIS LW domain; assay type: binding; details: HsTFIIS1–96 LW mutant L41A, pH 7.4, 200 mM NaCl, 25 °C
Procedure, shortened: as §1

HsTFIIS LW domain [12] = molecular target: HsTFIIS LW domain (Homo sapiens, UniProt P23193, K67A); assay: ITC of HsLeo1 peptides with the HsTFIIS LW domain; assay type: binding; details: HsTFIIS1–96 LW mutant K67A, pH 7.4, 200 mM NaCl, 25 °C
Procedure, shortened: as §1

HsTFIIS LW domain [13] = molecular target: HsTFIIS LW domain (Homo sapiens, UniProt P23193, W73A); assay: ITC of HsLeo1 peptides with the HsTFIIS LW domain; assay type: binding; details: HsTFIIS1–96 LW mutant W73A, pH 7.4, 200 mM NaCl, 25 °C
Procedure, shortened: as §1

[14] = molecular target: T1, ScTFIIS LW domain, longer version (residue 1–93) (S. cerevisiae, UniProt P07273 1-93); assay: ITC
T1 sequence (looked up): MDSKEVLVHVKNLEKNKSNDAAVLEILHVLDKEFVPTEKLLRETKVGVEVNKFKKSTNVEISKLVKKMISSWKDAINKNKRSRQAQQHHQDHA

[15] = molecular target: T2, ScTFIIS LW domain (residue 1–81) K66A (S. cerevisiae, UniProt P07273 1-81, K66A); assay: ITC
T2 sequence (looked up): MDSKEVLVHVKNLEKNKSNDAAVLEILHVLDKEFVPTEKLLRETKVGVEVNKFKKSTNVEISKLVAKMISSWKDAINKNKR

[16] = molecular target: T3, ScTFIIS LW domain (residue 1–81), wild type (S. cerevisiae, UniProt P07273 1-81); assay: ITC
T3 sequence (looked up): T2 sequence (looked up) with A66K

[17] = molecular target: T4, ScTFIIS LW domain (residue 1–81) I69A (S. cerevisiae, UniProt P07273 1-81, I69A); assay: ITC
T4 sequence (looked up): T2 sequence (looked up) with A66K, I69A

[18] = molecular target: T5, ScTFIIS LW domain (residue 1–81) L41A (S. cerevisiae, UniProt P07273 1-81, L41A); assay: ITC
T5 sequence (looked up): T2 sequence (looked up) with L41A, A66K

[19] = molecular target: HsTFIIS LW domain (residue 1–96) K67A (H. sapiens, UniProt P23193 1-96, K67A); assay: ITC
[20] = molecular target: HsTFIIS LW domain without the C-terminus (residue 1–78) (H. sapiens, UniProt P23193 1-78); assay: ITC
[21] = molecular target: HsTFIIS LW domain (residue 1–96), wild type (H. sapiens, UniProt P23193 1-96); assay: ITC

Question: What does the source list for `CC(C)C[C@H](NC(=O)[C@H](CCC(=O)O)NC(=O)[C@H](C)NC(=O)[C@H](CC(=O)O)NC(=O)[C@H](CCC(=O)O)NC(=O)[C@@H](N)CCC(=O)O)C(=O)N[C@@H](CC(=O)O)C(=O)N[C@@H](CC(=O)O)C(=O)N[C@@H](CC(C)C)C(=O)N[C@@H](Cc1ccccc1)C(=O)NCC(=O)N[C@@H](CC(=O)O)C(=O)N[C@@H](CC(=O)O)C(=O)N[C@@H](CC(N)=O)C(=O)N[C@@H](CC(=O)O)C(=O)O` [ScLeo1_54–68] (H-EEDAELDDLFGDDND-OH; N-terminus and C-terminus assumed)?
Answer: Kd (ScTFIIS LW domain [1]): weak binding; N (ITC binding stoichiometry) (ScTFIIS LW domain [2]): 0.95; N (ITC binding stoichiometry) (ScTFIIS LW domain [3]; ScTFIIS LW1–93, pH 7.4, 25 °C): 1.04; N (ITC binding stoichiometry) (ScTFIIS LW domain [3]; wild type ScTFIIS1–81 LW, pH 7.4, 25 °C): 1.00; N (ITC binding stoichiometry) (ScTFIIS LW domain [4]): 1.03; N (ITC binding stoichiometry) (ScTFIIS LW domain [5]): 0.99

Question: With “TbLeo1 peptide (residue 71–86) containing the LFG motif” as the molecule, how does the Kd [6] read?
Answer: 1.11 µM

Question: What about the Kd [7] of the same molecule?
Answer: 9.33 µM

Question: For `CC(C)C[C@H](NC(=O)[C@H](CCC(=O)O)NC(=O)[C@H](CCCCN)NC(=O)[C@H](CC(N)=O)NC(=O)[C@H](CO)NC(=O)[C@@H]1CCCN1C(=O)[C@@H](N)CCC(N)=O)C(=O)N[C@@H](Cc1ccccc1)C(=O)NCC(=O)N[C@@H](CC(=O)O)C(=O)N[C@@H](CC(=O)O)C(=O)N[C@@H](CO)C(=O)N[C@@H](CCC(=O)O)C(=O)N[C@@H](CC(=O)O)C(=O)N[C@@H](CCC(=O)O)C(=O)NCC(=O)O` [HsLeo1_55–70] (H-QPSNKELFGDDSEDEG-OH; N-terminus and C-terminus assumed), which “binding (ITC), result in words” value (HsTFIIS LW domain [8]) is on record?
Answer: abolishes the interactions

Question: What about the Kd (HsTFIIS LW domain [9]) of the same molecule?
Answer: no binding

Question: And the “N (ITC binding stoichiometry)” value (HsTFIIS LW domain [10]; HsTFIIS1–78 LW)?
Answer: 1.00

Question: And the “N (ITC binding stoichiometry)” value (HsTFIIS LW domain [10]; wild type HsTFIIS1–96 LW)?
Answer: 0.96

Question: And the Kd (HsTFIIS LW domain [11])?
Answer: no binding

Question: What about the Kd (HsTFIIS LW domain [12]) of the same molecule?
Answer: weak binding

Question: And the Kd (HsTFIIS LW domain [13])?
Answer: no binding

Question: Which Kd [14] does the source give for EEDAELDDLFGDDND (peptide, UniProt P38439 54-68, looked up) [ScLeo1 peptide (residue 54–68) containing the LFG motif] here?
Answer: 1.39 µM

Question: What about the “stoichiometry N” value [14] of the same molecule?
Answer: 1.04

Question: What about the Kd [15] of the same molecule?
Answer: 5.1 µM

Question: And the “stoichiometry N” value [15]?
Answer: 0.95

Question: And the Kd [16]?
Answer: 3.3 µM

Question: And the “stoichiometry N” value [16]?
Answer: 1

Question: What about the Kd [17] of the same molecule?
Answer: 44 µM

Question: What about the “stoichiometry N” value [17] of the same molecule?
Answer: 0.99

Question: And the Kd [18]?
Answer: 37 µM

Question: What about the “stoichiometry N” value [18] of the same molecule?
Answer: 1.03

Question: For ADMEDLFGSDADSEA (peptide, UniProt Q8WVC0 2-16, looked up) [HsLeo1 peptide (residue 2–16) containing an LFG motif], which “stoichiometry N” value [19] is on record?
Answer: 1

Question: What about the “stoichiometry N” value [20] of the same molecule?
Answer: 1

Question: And the “stoichiometry N” value [21]?
Answer: 1

Question: How did the Kd [20] turn out when QPSNKELFGDDSEDEG (peptide, UniProt Q8WVC0 55-70, looked up) [HsLeo1 peptide (residue 55–70) containing an LFG motif] was run?
Answer: 57.6 µM

Question: And the “stoichiometry N” value [20]?
Answer: 1

Question: What about the Kd [21] of the same molecule?
Answer: 44 µM

Question: And the “stoichiometry N” value [21]?
Answer: 0.96
